From ChEMBL document CHEMBL1955742, “Synthesis and SAR studies of phenanthroindolizidine and phenanthroquinolizidine alkaloids as potent anti-tumor agents” (2012)

Columns and labels:
Type in all cases: functional
A549 [1] = experiment: Antiproliferative activity against human A549 cells after 72 hrs by MTT assay
Outline: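 A549 human lung adenocarcinoma epithelial cells were seeded and grown for 24 h, then exposed to compounds for a further 72 h. Proliferation was read by MTT, as assigned in the table footnote. GI50 was calculated by the Logit method from at least three independent experiments.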

HL-60 [2] = experiment: Antiproliferative activity against human HL60 cells after 72 hrs by SRB assay
Outline: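 HL60 human promyelocytic leukemia cells were seeded and grown for 24 h, then given compounds and cultured for another 72 h. Read-out was SRB, per the table footnote. GI50 was obtained by the Logit method from three or more independent experiments.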

HL-60 [3] = experiment: Antiproliferative activity against human HL60 cells at 10^-8 mol/L after 72 hrs by SRB assay; conditions: HL-60, 72 h
A549 [4] = experiment: Antiproliferative activity against human A549 cells at 10^-7 mol/L after 72 hrs by MTT assay; conditions: A549, 72 h
HL-60 [5] = experiment: Antiproliferative activity against human HL60 cells at 10^-7 mol/L after 72 hrs by SRB assay; conditions: HL-60, 72 h
A549 [6] = experiment: Antiproliferative activity against human A549 cells at 10^-6 mol/L after 72 hrs by MTT assay; conditions: A549, 72 h
A549 [7] = experiment: Antiproliferative activity against human A549 cells at 10^-8 mol/L after 72 hrs by MTT assay; conditions: A549, 72 h
HL-60 [8] = experiment: Antiproliferative activity against human HL60 cells at 10^-6 mol/L after 72 hrs by SRB assay; conditions: HL-60, 72 h

| Structure (SMILES) | GI50 (A549 [1]; Homo sapiens, A549, 72 h) [nM] | GI50 (HL-60 [2]; Homo sapiens, HL-60, 72 h) [nM] | other results |
| --- | --- | --- | --- |
| COc1ccc2c3c(c4cc(OC)c(OC)cc4c2c1)C[C@@H]1CCCCN1C3 |  |  | GI50 (A549 [1]): < 1 nM; GI50 (HL-60 [2]): < 1 nM |
| COc1ccc2c3c(c4cc(OC)c(OC)cc4c2c1)[C@H](NC(C)=O)[C@@H]1CCCN1C3 | 50 | 50 |  |
| COc1cc2c3c(c4cc(OC)c(OC)cc4c2cc1OC)CN1CCC[C@@H]1C3 [TYLOPHORINE] | 500 | 100 |  |
| COc1cc2c3c(c4cc(OC)c(OC)cc4c2cc1OC)[C@H](O)[C@H]1CCCN1C3 |  |  | inhibition at 0.01 µM (HL-60 [3]): 12.1%; inhibition at 0.1 µM (A549 [4]): 5.6%; inhibition at 0.1 µM (HL-60 [5]): 16.1%; inhibition at 1 µM (A549 [6]): 17.9%; inhibition at 0.01 µM (A549 [7]): 5%; inhibition at 1 µM (HL-60 [8]): 27% |
| COc1ccc2c3c(c4cc(OC)c(OC)cc4c2c1)CN1CCC[C@H]1[C@H]3N | 100 | 50 |  |
| c1c2c(cc3c1c1c(c4cc5c(cc43)OCO5)CN3CCCC3C1)OCO2 (racemic) |  |  | inhibition at 0.01 µM (HL-60 [3]): 10.4%; inhibition at 0.1 µM (A549 [4]): 5.2%; inhibition at 0.1 µM (HL-60 [5]): 8.3%; inhibition at 1 µM (A549 [6]): 40.8%; inhibition at 0.01 µM (A549 [7]): 5.7%; inhibition at 1 µM (HL-60 [8]): 13.6% |
| COc1ccc2c3c(c4cc(OC)c(OC)cc4c2c1)CN1CCC[C@H]1C3 | 90 | 60 |  |
| COc1cc2c3c(c4cc(OC)c(OC)cc4c2cc1OC)CN1CCCC[C@H]1C3 | 60 | < 1 |  |
| COc1ccc2c3c(c4cc(OC)c(OC)cc4c2c1)CN1CCC[C@H]1[C@H]3O | 30 | < 1 |  |
| COc1ccc2c3c(c4cc(OC)c(OC)cc4c2c1)C[C@H]1CCCN1C3 [(-)-ANTOFINE] | 10 | < 1 |  |
| COc1ccc2c3c(c4cc(OC)c(OC)cc4c2c1)CN1CCCC[C@H]1C3 | 700 | 600 |  |
| COc1cc2c3c(c4cc5c(cc4c2cc1OC)OCO5)CN1CCCC1C3 (racemic) |  |  | inhibition at 0.01 µM (HL-60 [3]): 14.8%; inhibition at 0.1 µM (A549 [4]): 51.6%; inhibition at 0.1 µM (HL-60 [5]): 56.4%; inhibition at 1 µM (A549 [6]): 80.9%; inhibition at 0.01 µM (A549 [7]): 16.9%; inhibition at 1 µM (HL-60 [8]): 88.4% |
| COc1cc2c3c(c4ccc(O)cc4c2cc1OC)CN1CCC[C@H]1C3 | 40 | 100 | inhibition at 0.01 µM (HL-60 [3]): 37.4%; inhibition at 0.1 µM (A549 [4]): 71.3%; inhibition at 0.1 µM (HL-60 [5]): 76.1%; inhibition at 1 µM (A549 [6]): 85.9%; inhibition at 0.01 µM (A549 [7]): 21.9%; inhibition at 1 µM (HL-60 [8]): 85.8% |
| COc1ccc2c3c(c4cc(OC)c(OC)cc4c2c1)[C@H](O)[C@@H]1CCCCN1C3 | 1000 | 40 |  |
| COc1cc2c3c(c4cc(OC)c(OC)cc4c2cc1OC)[C@H](O)[C@@H]1CCCN1C3 | 670 |  | inhibition at 0.01 µM (HL-60 [3]): 34.5%; inhibition at 0.1 µM (A549 [4]): 55%; inhibition at 0.1 µM (HL-60 [5]): 59.5%; inhibition at 1 µM (A549 [6]): 80.9%; inhibition at 0.01 µM (A549 [7]): 17.1%; inhibition at 1 µM (HL-60 [8]): 85% |
| COc1cc2c3c(c4cc(OC)c(OC)cc4c2cc1OC)[C@H](NC(=O)C(C)(C)C)[C@@H]1CCCN1C3 | > 10000 | > 10000 |  |
| COc1cc2c3c(c4cc(OC)c(OC)cc4c2cc1OC)[C@@H](O)[C@H]1CCCCN1C3 | 70 | < 1 |  |
| COc1ccc2c3c(c4cc(OC)c(OC)cc4c2c1)CN1CCC[C@H]1[C@H]3NC(C)=O | 1500 | 1200 |  |
| COc1ccc2c3c(c4cc(OC)c(OC)cc4c2c1)CN1CCC[C@@H]1C3 | 700 | 300 |  |
| COc1cc2c3c(c4cc(OC)c(OC)cc4c2cc1OC)[C@H](NC(C)=O)[C@@H]1CCCN1C3 | > 10000 | > 10000 |  |
| COc1ccc2c3c(c4cc(OC)c(OC)cc4c2c1)CN1CCC[C@@H]1[C@@H]3O | 3700 | 300 |  |
| COc1cc2c3c(c4cc(OC)c(OC)cc4c2cc1OC)CN1CCC[C@H]1C3 [(S)-TYLOPHORINE] | 700 | 10 |  |
